Screens deposited in PubChem BioAssay by Johns Hopkins Ion Channel Center.
A selection: hits, their analogues and other compounds. The true share with any hit is near 3.7%.
KCNQ1 block: inhibitors of human KCNQ1 potassium channel; CHO-K1 KCNQ1, FluxOR thallium flux fluorescence; active compounds read high; B-score at 10 µM; hit rate 1.3% among 310,000; AID 2642;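 active means compounds whose thallium flux B-score, printed positive for inhibition, exceeds three library SD while starting fluorescence stays within three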;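 further: channel opened by potassium depolarization with thallium stimulus after 20 min compound exposure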
KCNK3 inh: human KCNK3 channel inhibition, primary screen. O14649. hit rate 0.84% among 340,000. B-score at 10 µM. CHO-KCNK3 thallium flux, FluxOR fluorescence; active compounds read low;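 active means B-score under library mean minus 4 SD, starting fluorescence ratio at most library mean plus 5 SD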;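 further: more negative B-score means stronger inhibition of thallium flux through KCNK3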
Kir21 block: blocks the mouse Kir2.1 inward-rectifier potassium channel; HEK293-Kir2.1, FluxOR thallium flux fluorescence; active compounds read low; B-score at 10 µM; hit rate 0.85% among 310,000;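 active means fluorescence ratio B-score at or below minus 3 SD of library scores, with starting-brightness B-score within 2 SD, cut at about -4.2 in these data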;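 further: channel flux triggered by added potassium and thallium sulfate stimulus; B-score of peak minus minimum fluorescence over baseline after thallium stimulus; more negative B-score means stronger Kir2.1 block with less thallium influx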
hERG protect: compounds protecting human hERG from proarrhythmic drug block; CHO-hERG, FluxOR thallium flux, dofetilide IC70 present; activation (rescue from dofetilide block), less the hit threshold, % at 10 µM; hit rate 0.51% among 310,000; AID 1511;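 active means activation above the mean of controls blocked by dofetilide plus 5 SD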;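 further: thallium influx through hERG after potassium depolarization seen as dye fluorescence rise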
KCNK9 inh: human KCNK9 channel inhibition; Q9NPC2; HEK293 KCNK9, FluxOR thallium flux fluorescence; active compounds read low; B-score at 10 µM; hit rate 1.2% among 310,000;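 active means ratio B-score over 3 SD below the library mean, with starting fluorescence within 5 SD of its mean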;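 further: negative B-score means less thallium flux so channel inhibition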
Target sequence (Q9NPC2 whole entry, looked up): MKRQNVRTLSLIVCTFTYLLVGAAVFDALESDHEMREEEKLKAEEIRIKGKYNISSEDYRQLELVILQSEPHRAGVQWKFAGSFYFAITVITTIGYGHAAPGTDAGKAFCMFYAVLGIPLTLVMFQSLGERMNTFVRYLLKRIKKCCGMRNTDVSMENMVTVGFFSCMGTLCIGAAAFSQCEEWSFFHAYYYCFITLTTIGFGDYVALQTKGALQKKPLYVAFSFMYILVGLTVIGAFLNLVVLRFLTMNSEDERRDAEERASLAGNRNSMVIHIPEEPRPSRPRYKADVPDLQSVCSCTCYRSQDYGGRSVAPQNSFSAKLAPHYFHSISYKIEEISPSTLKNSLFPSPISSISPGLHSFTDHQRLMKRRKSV
KCNQ1 act: potentiators or activators of human KCNQ1 potassium channel; P51787; B-score at 10 µM; hit rate 0.35% among 310,000; CHO-K1 KCNQ1, thallium flux FluxOR fluorescence; active compounds read high;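 active means fluorescence ratio B-score, a plate-corrected score, at least three library SD, with initial intensity B-score within 5 SD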
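Test system: CHO-K1 cells stably expressing KCNQ1 / Medium: assay buffer / Also added: depolarizing K+/Tl+ stimulus, K2SO4 and Tl2SO4 each 12.5 mM in 5x stock / Incubation: 90 min dye loading and 20 min compound exposure, both at room temperature / Signal: thallium influx via FluxOR fluorescence, kinetic imaging / Evaluation: B score of baseline-normalized fluorescence ratio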
* hit, by the source's call; i = inactive; / = no result shown.

SMILES	KCNQ1 block	KCNK3 inh	Kir21 block	hERG protect	KCNK9 inh	KCNQ1 act
N#CC1=C(N)NC(SCC(=O)c2ccc(Br)cc2)=C(C#N)C12CCCCC2	12*	i	-1.1	-26	i	i
CCOC(=O)c1c(NC(=O)c2cccs2)sc(C(=O)N(C)C)c1C	i	i	-0.87	-7	i	i
Cc1ccc(N2C(=O)C3NN=C(C(=O)OCc4ccccc4)C3C2=O)c(C)c1 (stereo unspecified)	i	i	-0.01	0	i	i
CCN(C1CCCCC1)S(=O)(=O)c1cc(C)ccc1OC	i	i	-2.2	-17	i	i
COc1ccc(N2CCN(C(=O)CSc3ccc([N+](=O)[O-])cc3)CC2)cc1	8*	i	-0.12	-3	i	i
Cc1cc(C)c2[nH]c(=O)c(CN(Cc3ccc4c(c3)OCO4)Cc3nnnn3C3CCCC3)cc2c1	i	i	0.89	-14	-13*	i
CCc1c(C)sc2nc(C(C)C)nc(SCC(=O)N3CCc4ccccc4C3)c12	9*	/	0.01	-7	i	i
CCN(CC)C(=O)c1sc2nc(-c3cccs3)cc(-c3ccc(Cl)cc3)c2c1N	i	i	0.19	-7	i	i
COc1cccc(/C=C(/C(=O)OCC(=O)NC2CCCCCCC2)c2ccccc2)c1	10*	i	-1.1	-25	-9.9*	i
CCOC(=O)C1=C(C)N=C2SC(C(=O)OC)=CC(=O)N2C1c1cccc(OC)c1 (stereo unspecified)	i	i	-0.51	-5	i	i
COc1ccc(CNC(=O)c2csc(Cc3ccccc3)n2)cc1	i	i	-4.2	-9	i	i
CC1(C)CC[C@]2(C(=O)n3ccnc3)CC[C@]3(C)[C@H](C(=O)C=C4[C@@]5(C)C=C(C#N)C(=O)C(C)(C)[C@@H]5CC[C@]43C)[C@@H]2C1	/	i	/	/	/	/
O=S(=O)(Nc1nc2ccccc2nc1Nc1ccc2c(c1)OCCO2)c1cccs1	12*	i	0.98	1	i	i
CCN1CCN(c2ccc(S(=O)(=O)N3CCOCC3)cc2NC(=O)C(C)Oc2cccc(Cl)c2)CC1 (stereo unspecified)	i	i	2.4	-11	i	i
CCCc1cc(-c2nc(N)ncc2-c2csc(C)n2)c(O)cc1OC	i	i	-6.4*	-12	i	i
CCSC1=C(C#N)C(c2ccc(C)o2)CC(=O)N1 (stereo unspecified)	i	i	-0.72	-5	i	i
CC(Sc1ccc(Cl)cc1)C(=O)NCc1ccc2c(c1)OCO2 (stereo unspecified)	i	i	-3.8	-5	i	i
Cc1cc(C)n(CC(=O)NNC(=O)c2ccc(NC(=O)CC#N)cc2)n1	/	i	/	/	/	/
CCCCCCCCNC(=O)/C(C#N)=C/c1ccccc1[N+](=O)[O-]	7*	i	-3.2	-12	i	i
CC(C)=CCc1c(O)cc2c(c1O)C(=O)CC(c1ccccc1)O2 (stereo unspecified)	i	i	0.33	-8	i	i
COc1ccc(-c2nnc(-c3ccccc3O)o2)cc1	i	i	0.26	5.1*	i	i
CCCCCCCN1C(Nc2ccccc2)=NC[C@@H]1Cc1ccccc1	7*	i	-5.6*	-22	i	i
CCn1c(=O)c(=O)[nH]c2cc(C(=O)NCc3ccc(F)cc3)ccc21	i	i	0.34	-10	i	i
CCc1ccc(-n2c(Cc3ccccc3)n[nH]c2=S)cc1	i	i	-2.9	-15	i	i
Cc1csc(NC(=S)NC(=O)c2ccccc2)n1	i	i	1.4	4.7*	i	i
CCOc1ccc(C=NNC(=O)c2ccc(-n3cnnn3)cc2)cc1	/	i	/	/	/	/
CCN1CCN(c2ccc(N3CCN(S(=O)(=O)c4ccc(C)c([N+](=O)[O-])c4)CC3)nn2)CC1	i	i	-0.78	-17	i	i
CCOC(=O)c1c(NS(C)(=O)=O)sc2c1CCC(C)C2 (stereo unspecified)	i	i	-0.25	1	i	8*
O=C(CN1CCCCC1)Nc1ccccc1Oc1ccccc1	i	i	-5.6*	-9	i	i
Cc1ccc(-n2cc(-c3ccc([N+](=O)[O-])cc3)[nH]c2=S)c(C)c1	i	i	0.03	7.2*	i	i
